Screening results: PubChem BioAssay, several laboratories
The list is not random: actives were taken first. Their share in the collection is about 2.2%.
SUMO Mot1 rescue = blocks SUMOylation pathway, rescuing yeast Mot1-301 growth; S. cerevisiae Mot1-301 growth rescue, ATP luminescence, 38.5C; percent above DMSO median, 100 means doubled; growth rescue, % at 18.8 µM; actives 1% (n = 320,000); AID 2716;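 active = every valid replicate shows activation above 250% relative to neutral control wells; inactive = the rest, any valid replicate at or below 250%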;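 also: OY570 slx delta 5 strain wells were the positive control but not used for scaling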
rRNA inh HTS = inhibits bacterial ribosomal RNA function over humanized ribosomes; E. coli WT GFP vs humanized-ribosome RFP mutants, fluorescence, 24 h; active compounds read low; DMSO median 0, no signal -100; GFP signal change (wild-type ribosome), % (concentration not given with the values); actives 1.6% (n = 350,000); AID 720706;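 active = significant combined selectivity score with lowered wild-type GFP, culture density cut under 30%, mutant RFP and density less affected; inactive = any of these conditions unmet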
CR mimetic SO = yeast age-related superoxide inhibition as caloric restriction mimetic | S. cerevisiae aged cells, superoxide DHE fluorescence; active compounds read low | actives 0.18% (n = 330,000) | superoxide response (% of plate mean), % at 10 µM;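 active = superoxide response under a set limit, about three screen SD below normal, cut at about 65% in these data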;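 also: yeast aged for seven days with compound at 30 °C before DHE staining; 100% = average MFI of all compound-treated wells on the plate with controls excluded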
PglD DTNB = PglD (C. jejuni) enzyme inhibition; purified PglD enzyme, DTNB colorimetric CoA detection; inhibition, % at 12.5 µM; actives 0.098% (n = 360,000); AID 602405; in the data active = inhibition above about 16%, passing the limit was not always enough
Cneo AK release = causes C. neoformans cell lysis. AID 651654. adenylate kinase release luminescence, 4 h; normalised: neutral wells 0, clomiphene wells 100. lysis activity, % at 15 µM. actives 0.2% (n = 360,000);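 active = mean lysis activity across replicates of at least 80%, whatever share of replicates individually reach that level; inactive = mean lysis activity below 80%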
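Signal: Adenylate kinase release luminescence | Assay system: Log-phase Cryptococcus neoformans yeast cells | Input: Cells at 5 × 10^6 per mL | Buffer or medium: Fresh YPD growth medium | Compound: Single dose | Schedule: Static 4 h at 37 °C with compound, 1 h detection | Controls: Clomiphene | Read-out: Luminescence rise reflecting yeast cell lysis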
* = called active by the depositor; x = no result given; ! = not confirmed by another sample.

SMILES	SUMO Mot1 rescue	rRNA inh HTS	CR mimetic SO	PglD DTNB	Cneo AK release
CCNC(=O)C[C@H]1CC[C@@H](NS(=O)(=O)c2ccc(C)cc2)[C@@H](CO)O1	x	3	x	-1	52
Cn1nc(C(F)(F)F)c(-c2cccc(C(F)(F)F)c2)c1NC(=O)Nc1ccc(F)cc1	-3	-28*	106	0	5
C=COCCNC(=O)Nc1ccc(Cl)c(Cl)c1	-18	-21*	89	-2	2
CCCC(=O)Nc1ccc2c(c1)OC[C@H](C)N(Cc1ccccc1F)C[C@H](C)[C@H](OC)CN(C)C2=O	x	-4	x	-2	14
CC(=O)N1[C@H](CO)[C@H](c2ccc(-c3ccccc3)cc2)[C@@H]1CNC(=O)C1CC1	x	2	x	0	105*
COc1ccc(N2CCN(C(=O)C3CCCN(c4ncnc5c4nc4n5CCCCC4)C3)CC2)cc1 (stereo not given)	7	-26*	107	4	-3
COc1cc(/C=N/Nc2snc(SC)c2C#N)cc(OC)c1OC	9	x	106	12	0
Cn1c(N)c(C(=O)COC(=O)c2ccc(Cl)c(S(=O)(=O)N3CCCC3)c2)c(=O)n(C)c1=O	-10	-26*	109	2	3
O=C(CCN1C(=O)c2ccccc2C1=O)N1CCN(c2ccccc2)CC1	-9	x	105	-1	3
Cc1ccc(CSCc2ccc(C(=O)NCC3CCCO3)o2)cc1 (stereo not given)	121	-2	106	-1	0
CC(=O)c1ccc(OCc2cn(CC(=O)c3ccc(O)cc3)nn2)c(C)c1	x	-31*	x	2	-2
CC(=O)Nc1nc2ccccc2n1Cc1ccccc1Cl	12	-23*	101	x	x
NS(=O)(=O)c1cc2c(cc1Cl)NC(C1C[C@H]3C=C[C@@H]1C3)NS2(=O)=O (stereo not given in full)	563*!	5	102	-1	-1
O=C(NCc1ccco1)c1ccc(F)c(S(=O)(=O)N2CCCCC2)c1	-12	-8	99	x	x
CCCN1CCN(CC(=O)Nc2nc3ccccc3s2)CC1	131	-1	104	-5	1
CCOc1ccc(NC(=O)C2C(c3ccccc3)C2(Cl)Cl)cc1 (stereo not given)	63	-15	98	13	-3
CCOC(=O)c1ccc2c(c1)nc(SCC(=O)N1CCOCC1)n2CC	-2	-39*	98	x	x
O=S1(=O)CCC(N=Cc2cc(Br)ccc2O)C1 (stereo not given)	77	x	77	0	85*
CO[C@@H]1CN(C)C(=O)c2ccc(NC(C)=O)cc2OC[C@@H](C)N(C(=O)c2ccccn2)C[C@H]1C	x	1	x	-4	95*
O=C(N[C@@H]1CC[C@@H](CC(=O)N2CCN(c3ccccc3)CC2)O[C@H]1CO)c1ccncc1	x	0	x	2	0
C[C@@H]1CN([C@H](C)CO)C(=O)c2cc(NS(=O)(=O)c3ccc(Cl)cc3)ccc2O[C@H]1CN(C)S(=O)(=O)c1ccc(F)cc1	x	-4	x	1	101*
COc1ccc([N+](=O)[O-])cc1/C=N/NC(=O)CNC(=O)C(c1ccccc1)c1ccccc1	9	x	91	4	1
Cc1cc(C)cc(NC(=O)Nc2cc(S(=O)(=O)N(C)C)ccc2C)c1	4	-23*	88	-1	-1
COc1ccc(CN(C)C(=O)CNC(=O)CNC(=O)c2ccc(Cl)cc2Cl)cc1F	0	3	105	-3	-2
CO[C@H]1CN(C)C(=O)c2cc(NC(C)=O)ccc2OC[C@H](C)N(Cc2cccc(F)c2)C[C@@H]1C	x	-1	x	-1	87*
SMILES	SUMO Mot1 rescue	rRNA inh HTS	CR mimetic SO	PglD DTNB	Cneo AK release
C[C@@H]1CN([C@@H](C)CO)C(=O)c2cc(NS(=O)(=O)c3cccs3)ccc2O[C@@H](C)CCCCO[C@@H]1CN(C)C(=O)Nc1ccccc1	x	2	x	1	0
Cc1cc(C(=O)Nc2ccc3c(c2)C(=O)N(C)[C@H]2CC[C@@H](CC(=O)N[C@@H](C)c4ccccc4)O[C@H]2CO3)no1	x	-2	x	3	100*
O=C(O)c1ccccc1C(=O)NNc1ccc(F)cc1	267*	x	85	6	-1
c1ccc(CN2CCC(=NNc3nc4ccccc4[nH]3)CC2)cc1	9	-27	99	6	3
C[C@H](CO)N1C[C@H](C)[C@@H](CN(C)C(=O)Nc2cccc3ccccc23)Oc2ccc(NS(C)(=O)=O)cc2C1=O	x	2	x	-1	46
CCCN(C)C[C@H]1Oc2cc(-c3cccc(C#N)c3)ccc2S(=O)(=O)N([C@@H](C)CO)C[C@H]1C	x	-1	x	-2	8
COc1ccc(S(=O)(=O)Nc2cccc3c2O[C@H](CN(C)Cc2ccc(C(=O)Nc4ccccc4N)cc2)[C@H](C)CN([C@H](C)CO)C3=O)cc1	x	-3	x	0	4
COc1ccc(CC(=O)Nc2cccc(-c3nnc(-c4ccco4)o3)c2)cc1	151	x	116	8	-1
Cc1cccc2sc(NNC(=O)c3cc(=O)c4ccccc4o3)nc12	-4	-48	94	-1	0
NC(=O)C1Cc2ccccc2CN1C(=O)c1cc(C2CC2)nn1-c1ccccc1 (stereo not given)	4	-21*	94	3	0
C/C(N)=C(/C#N)C(=O)COC(=O)c1ccccc1C(=O)c1ccc(C)cc1	x	-21*	114	x	x
Cc1noc(C)c1NC(=O)Nc1ccc2c(c1)C(=O)N([C@H](C)CO)C[C@@H](C)[C@@H](CN(C)CC1CCCCC1)O2	x	1	x	0	-2
O=C(NCCc1c[nH]c2ccccc12)c1ccc(F)cc1F	-2	2	79	6	1
CCOc1ccc2nc(N3CCC(C(=O)NC4CCCCC4)CC3)sc2c1	344*	4	99	-3	6
O=C(N=Nc1c(O)[nH]c2ccc(Br)cc12)c1ccccc1-n1cccc1	-1	-29*	113	-2	-2
COC(=O)CC1(c2ccc(OC)cc2)C(=O)c2ccccc2C1=O	-15	-26*	113	0	2
O=C(C1COc2ccccc2O1)N1CCN(c2nc3ccc([N+](=O)[O-])cc3s2)CC1 (stereo not given)	535*	-1	109	0	0
O=[N+]([O-])c1ccc(O)c(C2=NNC(c3ccccc3F)C2)c1 (stereo not given)	-10	-54*	77	1	1
CCn1cc(Br)c(C(=O)Nc2ccc(OC)cc2)n1	358	-12	83	-2	0
O=C(Nc1csc([N+](=O)[O-])c1)Nc1c(Cl)cccc1Cl	2	-32*	100	2	-2
COc1ccc(NS(=O)(=O)c2ccc(N/N=C(\C)c3ccncc3)c([N+](=O)[O-])c2)cc1	-9	-23*	113	x	x
c1ccc(COc2ccc(OCCCN3CCCC3)cc2)cc1	4	-6	96	3	-8
CCOc1ccccc1N(C(=O)c1ccccc1Cl)C1=NC(C)(C)CS1	x	-23*	104	x	-2
C[C@@H]1CN([C@H](C)CO)C(=O)c2cc(NC(=O)C3CC3)ccc2O[C@@H]1CN(C)CC1CCCCC1	x	1	x	1	7
